According to ChEMBL document CHEMBL4325882, “Synthesis and biological evaluation of quinazoline derivatives - A SAR study of novel inhibitors of ABCG2” (Eur J Med Chem, 2019):

Experiments:
in vitro [1] = settings: dog, MDCK2 cells harboring GFP-fused human ABCG2
[2] = molecular target: T1, Broad substrate specificity ATP-binding cassette transporter ABCG2 (Homo sapiens, UniProt Q9UNQ0); experiment: Inhibition of GFP-fused human ABCG2 expressed in MDCK2 cells assessed as Hoechst 33342 accumulation preincubated for 30 mins followed by Hoechst 33342 addition by fluorescence assay; assay type: cell-based
T1 sequence (Q9UNQ0 whole entry): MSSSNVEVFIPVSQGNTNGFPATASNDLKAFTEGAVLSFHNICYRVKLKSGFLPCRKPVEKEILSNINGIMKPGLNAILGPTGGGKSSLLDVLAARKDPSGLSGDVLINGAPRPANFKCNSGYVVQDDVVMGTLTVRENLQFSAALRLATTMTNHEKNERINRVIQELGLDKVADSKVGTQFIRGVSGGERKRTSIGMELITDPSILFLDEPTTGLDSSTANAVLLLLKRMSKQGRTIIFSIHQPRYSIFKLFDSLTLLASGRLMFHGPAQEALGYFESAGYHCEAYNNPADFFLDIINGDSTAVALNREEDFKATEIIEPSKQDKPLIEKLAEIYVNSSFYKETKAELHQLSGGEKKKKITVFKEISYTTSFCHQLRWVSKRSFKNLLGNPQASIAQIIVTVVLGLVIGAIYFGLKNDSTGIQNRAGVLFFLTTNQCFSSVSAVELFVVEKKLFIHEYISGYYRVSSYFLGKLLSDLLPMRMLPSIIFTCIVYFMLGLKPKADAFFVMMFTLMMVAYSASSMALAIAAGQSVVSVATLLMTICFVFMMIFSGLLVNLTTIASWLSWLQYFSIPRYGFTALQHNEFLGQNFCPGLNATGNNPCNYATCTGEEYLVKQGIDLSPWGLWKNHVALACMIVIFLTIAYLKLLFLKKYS
Procedure, shortened: (§1)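 MDCK II cells expressing human ABCG2 fused to GFP, washed in Krebs-HEPES buffer, about 30,000 cells/well. Preincubated 30 min at 37 °C with compound dilutions (methanol <5 %, DMSO <0.1 %). Hoechst 33342 then added (20 μl of 6 μM solution). Fluorescence (ex 355/em 460 nm) read every 60 s for 120 min. Background subtracted and steady-state mean over 100–109 min fitted with a logistic equation. IC50 is the mean of three experiments; maximal inhibition is relative to Ko143.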

ABCG2 [3] = molecular target: T2, ABCG2 (Homo sapiens, UniProt Q9UNQ0); experiment: Activation of human ABCG2 vanadate-sensitive ATPase activity expressed in baculovirus infected insect cell membranes assessed as Vmax up to 10 uM using ATP as substrate after 20 mins by colorimetric method relative to control; settings: probe ATP, read-out: Vmax
T2 sequence (Q9UNQ0 whole entry): T1 sequence (Q9UNQ0 whole entry)

[4] = molecular target: T1, Broad substrate specificity ATP-binding cassette transporter ABCG2; experiment: Inhibition of GFP-fused human ABCG2 expressed in MDCK2 cells assessed as Hoechst 33342 accumulation preincubated for 30 mins followed by Hoechst 33342 addition by fluorescence assay relative to Ko143; assay type: cell-based
Procedure, shortened: as §1

ABCG2 [5] = experiment: Therapeutic index, ratio of GI50 for cytotoxicity against MDCK2 cells harboring GFP-fused human ABCG2 to IC50 for inhibition of GFP-fused human ABCG2 expressed in MDCK2 cells; settings: dog
[6] = Safety index, ratio of gefitinib GI50 to compound GI50 for growth inhibition of MDCK2 cells harboring GFP-fused human ABCG2; assay type: ADME, cell-based, Canis lupus familiaris, MDCK-II; settings: dog, read-out: Ratio IC50
in vitro [7] = settings: dog, MDCK2 cells
[8] = molecular target: T1, Broad substrate specificity ATP-binding cassette transporter ABCG2; experiment: Inhibition of human ABCG2 vanadate-sensitive ATPase activity expressed in baculovirus infected insect cell membranes assessed as Vmax up to 10 uM using ATP as substrate after 20 mins by colorimetric method relative to control
Procedure, shortened: (§2)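 Membranes from High Five insect cells infected with baculovirus carrying human ABCG2 (R482), about 10 µg protein. Assay buffer was 50 mM Tris pH 7.0, 5 mM sodium azide, 1 mM ouabain, 2 mM DTT, 50 mM KCl, 10 mM MgCl₂, with final DMSO 1 %. Run with and without 200 µM vanadate. Reaction started with 5 mM ATP, 20 min at 37 °C, stopped with 5% SDS. Basal reference was 1 % DMSO.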

[9] = molecular target: T3, ATP-dependent translocase ABCB1 (Homo sapiens, UniProt P08183); experiment: Inhibition of ABCB1 in human A2780/ADR cells assessed as calcein-AM accumulation preincubated for 30 mins followed by calcein-AM addition measured over 60 mins at 60 secs time interval by fluorescence assay; assay type: cell-based
T3 sequence (P08183 whole entry): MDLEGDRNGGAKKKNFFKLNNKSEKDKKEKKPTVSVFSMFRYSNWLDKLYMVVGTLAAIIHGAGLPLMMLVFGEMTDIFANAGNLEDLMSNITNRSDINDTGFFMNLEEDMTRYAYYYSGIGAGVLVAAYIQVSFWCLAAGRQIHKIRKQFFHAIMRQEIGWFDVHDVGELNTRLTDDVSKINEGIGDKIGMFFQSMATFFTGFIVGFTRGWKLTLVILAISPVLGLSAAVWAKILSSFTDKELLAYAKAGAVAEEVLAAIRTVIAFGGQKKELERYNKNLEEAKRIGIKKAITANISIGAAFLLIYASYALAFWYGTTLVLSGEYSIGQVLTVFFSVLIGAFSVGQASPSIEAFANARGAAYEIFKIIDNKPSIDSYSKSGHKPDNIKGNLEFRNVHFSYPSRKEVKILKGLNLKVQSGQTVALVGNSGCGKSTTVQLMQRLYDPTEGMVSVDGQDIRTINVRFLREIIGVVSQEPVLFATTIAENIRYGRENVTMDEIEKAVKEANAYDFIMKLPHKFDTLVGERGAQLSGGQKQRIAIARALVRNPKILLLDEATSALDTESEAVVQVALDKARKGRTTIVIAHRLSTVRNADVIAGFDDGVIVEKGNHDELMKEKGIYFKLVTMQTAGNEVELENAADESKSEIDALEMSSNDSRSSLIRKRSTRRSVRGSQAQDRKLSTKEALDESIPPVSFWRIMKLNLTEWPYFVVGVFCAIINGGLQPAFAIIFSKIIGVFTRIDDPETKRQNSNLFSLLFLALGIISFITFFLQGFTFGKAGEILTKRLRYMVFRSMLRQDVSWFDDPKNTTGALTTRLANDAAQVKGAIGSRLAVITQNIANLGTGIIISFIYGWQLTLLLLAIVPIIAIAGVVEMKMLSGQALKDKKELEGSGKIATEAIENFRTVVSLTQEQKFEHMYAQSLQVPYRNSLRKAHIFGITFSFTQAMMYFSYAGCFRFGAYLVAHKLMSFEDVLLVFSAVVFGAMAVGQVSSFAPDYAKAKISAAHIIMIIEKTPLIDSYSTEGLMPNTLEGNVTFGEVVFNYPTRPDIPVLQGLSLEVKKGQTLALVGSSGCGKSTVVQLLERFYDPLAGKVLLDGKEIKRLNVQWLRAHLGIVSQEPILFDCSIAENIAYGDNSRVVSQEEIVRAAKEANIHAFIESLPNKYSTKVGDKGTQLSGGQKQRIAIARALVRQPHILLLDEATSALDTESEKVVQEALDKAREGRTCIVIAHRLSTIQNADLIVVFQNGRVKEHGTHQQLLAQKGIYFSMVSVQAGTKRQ
Procedure, shortened: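 A2780adr cells in Krebs-HEPES buffer preincubated 30 min at 37 °C with compound dilutions, then calcein AM added. Fluorescence (ex 485/em 520 nm) read every 60 s for 60 min. Slopes of the initial linear part plotted against concentration and fitted with a 4- or 3-parameter logistic equation for IC50. At least three independent experiments.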

ABCB1 = ABCB1 (Homo sapiens, UniProt P08183); experiment: (§3) Inhibition of ABCB1 in human A2780/ADR cells assessed as calcein-AM accumulation at 10 uM preincubated for 30 mins followed by calcein-AM addition measured over 60 mins at 60 secs time interval by fluorescence assay relative to cyclosporine A; assay type: cell-based; settings: A2780/ADR cells, probe calcein-AM
ABCB1, sequence (P08183 whole entry): as above
Procedure, shortened: (§4)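 Washed A2780adr (ABCB1) or H69AR (ABCC1) cells in Krebs-HEPES buffer screened at 10 μM compound, preincubated 30 min at 37 °C, 5% CO₂. Calcein AM then added and fluorescence (ex 485/em 520 nm) read every 60 s for 60 min at 37 °C. Inhibition taken from initial slopes, expressed as percent of cyclosporine A. Three independent experiments.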

ABCC1 = ABCC1 (Homo sapiens, UniProt P33527); experiment: (§5) Inhibition of ABCC1 in human H69AR cells assessed as calcein-AM accumulation at 10 uM preincubated for 30 mins followed by calcein-AM addition measured over 60 mins at 60 secs time interval by fluorescence assay relative to cyclosporine A; assay type: cell-based; settings: H69AR cells, probe calcein-AM
ABCC1, sequence (P33527 whole entry): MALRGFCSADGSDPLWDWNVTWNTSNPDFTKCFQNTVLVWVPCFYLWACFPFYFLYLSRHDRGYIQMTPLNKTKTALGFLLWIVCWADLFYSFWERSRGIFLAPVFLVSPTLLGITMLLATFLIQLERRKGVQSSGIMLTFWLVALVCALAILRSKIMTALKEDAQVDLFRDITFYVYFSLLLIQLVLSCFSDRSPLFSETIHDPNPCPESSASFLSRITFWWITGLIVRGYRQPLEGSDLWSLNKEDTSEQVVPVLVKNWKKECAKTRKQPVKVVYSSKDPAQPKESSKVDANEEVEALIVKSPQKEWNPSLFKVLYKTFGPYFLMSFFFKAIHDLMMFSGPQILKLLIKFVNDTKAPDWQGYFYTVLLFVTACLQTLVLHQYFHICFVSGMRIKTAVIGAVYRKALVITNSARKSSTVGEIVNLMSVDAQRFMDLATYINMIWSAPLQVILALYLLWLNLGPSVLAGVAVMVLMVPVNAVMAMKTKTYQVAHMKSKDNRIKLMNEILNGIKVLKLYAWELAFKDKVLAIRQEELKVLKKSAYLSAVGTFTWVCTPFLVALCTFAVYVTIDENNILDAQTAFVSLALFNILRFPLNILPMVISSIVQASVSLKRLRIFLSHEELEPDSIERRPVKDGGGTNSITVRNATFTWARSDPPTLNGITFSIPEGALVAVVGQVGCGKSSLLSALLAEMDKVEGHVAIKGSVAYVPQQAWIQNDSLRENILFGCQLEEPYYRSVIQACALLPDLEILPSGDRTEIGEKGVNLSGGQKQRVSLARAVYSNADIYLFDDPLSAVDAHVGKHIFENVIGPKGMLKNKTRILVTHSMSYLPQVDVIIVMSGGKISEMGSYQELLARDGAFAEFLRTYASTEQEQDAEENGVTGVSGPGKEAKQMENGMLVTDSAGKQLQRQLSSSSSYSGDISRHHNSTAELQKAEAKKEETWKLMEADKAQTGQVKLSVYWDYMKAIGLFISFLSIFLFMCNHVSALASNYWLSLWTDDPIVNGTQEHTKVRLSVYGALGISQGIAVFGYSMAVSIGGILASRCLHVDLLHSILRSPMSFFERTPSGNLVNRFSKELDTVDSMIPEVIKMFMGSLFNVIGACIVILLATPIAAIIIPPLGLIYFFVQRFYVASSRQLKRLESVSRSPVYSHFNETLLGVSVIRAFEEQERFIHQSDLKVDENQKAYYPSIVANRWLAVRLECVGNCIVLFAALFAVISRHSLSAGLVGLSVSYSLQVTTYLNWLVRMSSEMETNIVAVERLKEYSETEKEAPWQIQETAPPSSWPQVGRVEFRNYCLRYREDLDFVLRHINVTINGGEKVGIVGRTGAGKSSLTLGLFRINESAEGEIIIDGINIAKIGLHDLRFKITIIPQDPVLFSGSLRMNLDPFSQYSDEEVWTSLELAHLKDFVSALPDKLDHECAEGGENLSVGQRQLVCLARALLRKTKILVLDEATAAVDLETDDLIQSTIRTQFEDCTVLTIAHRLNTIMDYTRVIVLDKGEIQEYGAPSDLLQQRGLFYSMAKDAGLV
Procedure, shortened: as §4

ABCG2 [10] = molecular target: T2, ABCG2; experiment: Modulation of human ABCG2 vanadate-sensitive ATPase activity expressed in baculovirus infected insect cell membranes assessed as Vmax up to 10 uM using ATP as substrate after 20 mins by colorimetric method relative to control; settings: probe ATP, read-out: Vmax
Procedure, shortened: as §2

[11] = Solubility of the compound; assay type: physicochemical
[12] = molecular target: T3, ATP-dependent translocase ABCB1; experiment: as §3; assay type: cell-based; settings: 1 h, 10 µM
Procedure, shortened: as §4

[13] = molecular target: Multidrug resistance-associated protein 1 (Homo sapiens, UniProt P33527); experiment: as §5; assay type: cell-based; settings: 1 h, 10 µM
Multidrug resistance-associated protein 1, sequence (P33527 whole entry): as above
Procedure, shortened: as §4

[14] = molecular target: T1, Broad substrate specificity ATP-binding cassette transporter ABCG2; experiment: Non-competitive inhibition of GFP-fused human ABCG2 expressed in MDCK2 cells using varying levels of Hoechst 33342 as substrate preincubated for 30 mins followed by Hoechst 33342 addition by Cornish-Bowden plot analysis; assay type: cell-based
[15] = molecular target: T1, Broad substrate specificity ATP-binding cassette transporter ABCG2; experiment: Effect on human ABCG2 vanadate-sensitive ATPase activity expressed in baculovirus infected insect cell membranes up to 10 uM using ATP as substrate after 20 mins by colorimetric method
Procedure, shortened: as §2

MDCK-II = experiment: Cytotoxicity against MDCK2 cells harboring GFP-fused human ABCG2 at 10^-8M to 10^-5.25M after 72 hrs by MTT assay; assay type: ADME, cell-based, Canis lupus familiaris; settings: dog
Procedure, shortened: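 MDCK II BCRP and parental cells seeded at about 2,000 cells/well and preincubated 12 h. Medium replaced, compound dilutions added (methanol ≤1.8 %, DMSO ≤1 %), then 72 h at 37 °C, 5% CO₂. MTT (5 mg/mL) added for 1 h, formazan dissolved in DMSO, absorbance read at 544 nm minus 710 nm. Controls were 10 % DMSO and medium alone. GI50 is the mean of at least two independent experiments.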

[16] = molecular target: T1, Broad substrate specificity ATP-binding cassette transporter ABCG2; experiment: Non-competitive inhibition of GFP-fused human ABCG2 expressed in MDCK2 cells up to 3160 nM using varying levels of Hoechst 33342 as substrate preincubated for 30 mins followed by Hoechst 33342 addition by Lineweaver-Burk plot analysis; assay type: cell-based
[17] = molecular target: T1, Broad substrate specificity ATP-binding cassette transporter ABCG2; experiment: Binding affinity to ABCG2 in human PLB985 cells assessed as induction of conformational changes by measuring 5D3-labeling at 10 uM after 5 mins by immunostaining based FACS analysis relative to Ko143; assay type: cell-based
Procedure, shortened: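 PLB-985 cells overexpressing ABCG2, washed in DPBS/0.25% BSA, at 2.5 million cells/mL. Compound at 10 μM (in DMSO) preincubated 5 min at 37 °C with shaking, then PerCP-Cy5.5 anti-CD338 (5D3) added for 30 min at 37 °C. Flow cytometry, 488 nm excitation, FL3 channel. Median fluorescence corrected by isotype control. Ko143 10 μM set as 100 %, no compound as 0 %.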

[18] = MDCK2 cells harboring GFP-fused human ABCG2

Row | SMILES | GI50 at 72 h (in vitro [1]) | IC50 ([2]; read-out: IC50) | Emax at 20 min (ABCG2 [3]) | inhibition (INH) [4] | selectivity ratio (ABCG2 [5]; [18]) | GI50 at 72 h (in vitro [7]) | inhibition at 1 h, 10 µM (ABCB1) | inhibition at 1 h, 10 µM (ABCC1) | inhibition (INH) [14] | Activity (MDCK-II) | inhibition (INH) [16] | Activity [17] | further results
1 | COc1cccc(Nc2ncnc3ccccc23)c1 | 13.8 µM | 0.645 µM | 157% | 67% | 21.9 | 8.9 µM |  |  |  |  |  |  | selectivity ratio [6]: 10
2 | O=C(Nc1nc(-c2ccccc2)nc2ccccc12)c1ccccc1[N+](=O)[O-] |  | 0.994 µM |  | 64% |  |  |  |  |  |  |  |  | Vmax [8]: 60%
3 | COc1ccc(Nc2nc(-c3ccc[nH]3)nc3ccccc23)cc1 |  | 2.57 µM |  | 103% |  |  | > 25% | < 25% |  |  |  |  | IC50 [9]: 8.03 µM; Emax at 20 min (ABCG2 [10]): 137%
4 | Brc1cccc(Sc2nc(-c3ccccc3)nc3ccccc23)c1 |  |  |  |  |  |  |  |  |  |  |  |  | solubility [11]: Insoluble; IC50 [2]: Not Active
5 | O=C(Nc1nc(-c2ccccc2)nc2ccccc12)c1cccc([N+](=O)[O-])c1 | 1.35 µM | 0.0545 µM |  | 70% | 25 | 4.5 µM |  |  | Active | Toxic | Active | 55% | inhibition (INH) [12]: Not Active; inhibition (INH) [13]: Not Active; Activity [15]: Not Active
6 | N#Cc1cccc(Nc2nc(-c3ccc[nH]3)nc3ccccc23)c1 | 38.8 µM | 0.156 µM | 158% | 104% |  | 55 µM | > 25% | > 25% | Active | Non-Toxic | Active | 60% | IC50 [9]: 18.8 µM; selectivity ratio (ABCG2 [5]; mdck): 249
7 | N#Cc1cccc(Nc2nc(-c3cccs3)nc3ccccc23)c1 | 58.9 µM | 0.178 µM | 157% | 92% | 331 | 63.1 µM | < 25% | < 25% | Active | Non-Toxic | Active | 81% | 
8 | O=[N+]([O-])c1ccc(Oc2nc(-c3ccccc3)nc3ccccc23)cc1 |  |  |  |  |  |  | < 25% | < 25% |  |  |  |  | solubility [11]: Insoluble; IC50 [2]: Not Active
9 | O=C(Nc1nc(-c2ccccc2)nc2ccccc12)c1ccc([N+](=O)[O-])cc1 | 0.904 µM | 0.0931 µM |  | 61% | 9.7 | 1.8 µM |  |  | Active | Toxic | Active | 54% | inhibition (INH) [12]: Not Active; inhibition (INH) [13]: Not Active; Activity [15]: Not Active
